Values after ≈ are worked out from the molar mass of the structure shown.
Tests used:
Enterococcus faecium = experiment: In vitro antibacterial activity against Enterococcus faecium ATCC 12202 (E.fm 154) vancomycin resistant; assay type: functional, enterococcus fecium
Outline: (§1)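 Broth microdilution MIC per NCCLS guidelines in Mueller Hinton medium. Doubling dilutions from 256 to 1 μg/mL, inoculum (1–5) × 10⁵ CFU/mL, incubated overnight in ambient air at 35 °C. MIC is the lowest concentration giving complete growth inhibition. Linezolid and vancomycin served as controls.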

Staphylococcus aureus [1] = experiment: In vitro antibacterial activity against methicillin resistant Staphylococcus aureus ATCC 33591 (S. a. 019); assay type: functional; outline: as §1
Staphylococcus aureus [2] = experiment: In vitro antibacterial activity against Staphylococcus aureus ATCC 49951 (S. a. 213); assay type: functional; outline: as §1
Enterococcus faecalis [3] = experiment: In vitro antibacterial activity against Enterococcus faecalis ATCC 29212 (E. f. 034) vancomycin sensitive; assay type: functional; outline: as §1
Enterococcus faecalis [4] = experiment: In vitro antibacterial activity against Enterococcus faecalis NCTC 12201 (E. f. 153) vancomycin resistant; assay type: functional; outline: as §1
Mus musculus [5] = experiment: In vivo antibacterial activity in a murine systemic infection model; assay type: functional
Outline: (§2)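 Female Swiss Albino mice (22–25 g, n = 6) were infected intraperitoneally with 0.5 mL S. aureus ATCC 29213. The inoculum was grown 2–3 h at 35 °C in BHI broth and adjusted to 100 × LD50 in 5% hog gastric mucin. Compound was suspended in 0.25% carboxymethyl cellulose and given orally 1 and 6 h post-infection; controls received saline. Cumulative mortality was scored over 48 h, and ED50 was derived by linear regression.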

Staphylococcus aureus [6] = experiment: In vitro antibacterial activity against Staphylococcus aureus ATCC 29213 (S. a. 035); assay type: functional
Outline: (§3)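 Broth microdilution per NCCLS guidelines in Mueller Hinton medium. Doubling dilutions 256–1 μg/mL; inoculum (1–5) × 10⁵ CFU/mL; plates incubated overnight at 35 °C in ambient air. MIC read as the lowest concentration giving complete growth inhibition. Linezolid and vancomycin served as controls.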

Enterococcus faecalis [7] = experiment: In vitro antibacterial activity against Enterococcus faecalis ATCC 29212 (E. f. 153) vancomycin sensitive; assay type: functional; outline: as §3
Mus musculus [8] = experiment: In vivo antibacterial activity in a murine systemic infection model (95%confidence limits); assay type: functional; outline: as §2

Row | Compound | MIC (Enterococcus faecium) | MIC (Staphylococcus aureus [1]) | MIC (Staphylococcus aureus [2]) | MIC (Enterococcus faecalis [3]) | MIC (Enterococcus faecalis [4]) | ED50 (Mus musculus [5]) | MIC (Staphylococcus aureus [6]) | MIC (Enterococcus faecalis [7]) | ED50 (Mus musculus [8])
1 | CCC(=O)NC[C@H]1CN(c2cc(F)c3c(c2)OC[C@@H]2CCCN32)C(=O)O1 | 8 µg/mL (≈ 22 µM) | 2 µg/mL (≈ 5.5 µM) | 4 µg/mL (≈ 11 µM) | 4 µg/mL (≈ 11 µM) | 8 µg/mL (≈ 22 µM) | 16 mg/kg | 4 µg/mL (≈ 11 µM) | – | –
2 | CC(C)C(=O)NC[C@H]1CN(c2ccc3c(c2)OC[C@@H]2CCCN32)C(=O)O1 | 32 µg/mL (≈ 89 µM) | 8 µg/mL (≈ 22.3 µM) | – | 32 µg/mL (≈ 89 µM) | 32 µg/mL (≈ 89 µM) | – | 16 µg/mL (≈ 44.5 µM) | – | –
3 | CC/C(S)=N\C[C@H]1CN(c2cc(F)c3c(c2)OC[C@@H]2CCCN32)C(=O)O1 | 0.5 µg/mL (≈ 1.32 µM) | 0.5 µg/mL (≈ 1.32 µM) | 0.5 µg/mL (≈ 1.32 µM) | 0.5 µg/mL (≈ 1.32 µM) | 0.5 µg/mL (≈ 1.32 µM) | 30 mg/kg | 1 µg/mL (≈ 2.64 µM) | – | –
4 | CCCCCCC(=O)NC[C@H]1CN(c2cc(F)c3c(c2)OC[C@@H]2CCCN32)C(=O)O1 | 32 µg/mL (≈ 76.3 µM) | 32 µg/mL (≈ 76.3 µM) | 32 µg/mL (≈ 76.3 µM) | 32 µg/mL (≈ 76.3 µM) | 32 µg/mL (≈ 76.3 µM) | – | 32 µg/mL (≈ 76.3 µM) | – | –
5 | CCOC(=O)NC[C@H]1CN(c2cc(F)c3c(c2)OC[C@@H]2CCCN32)C(=O)O1 | 8 µg/mL (≈ 21.1 µM) | 8 µg/mL (≈ 21.1 µM) | 8 µg/mL (≈ 21.1 µM) | 8 µg/mL (≈ 21.1 µM) | 8 µg/mL (≈ 21.1 µM) | – | 8 µg/mL (≈ 21.1 µM) | – | –
6 | COC(=O)NC[C@H]1CN(c2cc(F)c3c(c2)OC[C@@H]2CCCN32)C(=O)O1 | 2 µg/mL (≈ 5.47 µM) | 2 µg/mL (≈ 5.47 µM) | 2 µg/mL (≈ 5.47 µM) | 2 µg/mL (≈ 5.47 µM) | 2 µg/mL (≈ 5.47 µM) | 3.3 mg/kg | 2 µg/mL (≈ 5.47 µM) | – | –
7 | CC(C)O/C(S)=N\C[C@H]1CN(c2cc(F)c3c(c2)OC[C@@H]2CCCN32)C(=O)O1 | 8 µg/mL (≈ 19.5 µM) | 8 µg/mL (≈ 19.5 µM) | 8 µg/mL (≈ 19.5 µM) | 8 µg/mL (≈ 19.5 µM) | – | – | 8 µg/mL (≈ 19.5 µM) | 8 µg/mL (≈ 19.5 µM) | –
8 | CC(=O)NC[C@H]1CN(c2ccc(N3CCOCC3)c(F)c2)C(=O)O1 [LINEZOLID] | 2 µg/mL (≈ 5.93 µM) | 1 µg/mL (≈ 2.96 µM) | – | – | – | 3.91 mg/kg | – | – | –
9 | CO/C(S)=N\C[C@H]1CN(c2cc(F)c3c(c2)OC[C@@H]2CCCN32)C(=O)O1 | 0.5 µg/mL (≈ 1.31 µM) | 0.5 µg/mL (≈ 1.31 µM) | 1 µg/mL (≈ 2.62 µM) | 0.5 µg/mL (≈ 1.31 µM) | – | – | 1 µg/mL (≈ 2.62 µM) | 0.5 µg/mL (≈ 1.31 µM) | 4.85 mg/kg
10 | CCCCCC(=O)NC[C@H]1CN(c2cc(F)c3c(c2)OC[C@@H]2CCCN32)C(=O)O1 | 32 µg/mL (≈ 78.9 µM) | 16 µg/mL (≈ 39.5 µM) | 32 µg/mL (≈ 78.9 µM) | 32 µg/mL (≈ 78.9 µM) | 32 µg/mL (≈ 78.9 µM) | – | 32 µg/mL (≈ 78.9 µM) | – | –
11 | CCCCC(=O)NC[C@H]1CN(c2cc(F)c3c(c2)OC[C@@H]2CCCN32)C(=O)O1 | 32 µg/mL (≈ 81.7 µM) | 8 µg/mL (≈ 20.4 µM) | 16 µg/mL (≈ 40.9 µM) | 16 µg/mL (≈ 40.9 µM) | 16 µg/mL (≈ 40.9 µM) | – | 16 µg/mL (≈ 40.9 µM) | – | –
12 | CCC/C(S)=N\C[C@H]1CN(c2cc(F)c3c(c2)OC[C@@H]2CCCN32)C(=O)O1 | 1 µg/mL (≈ 2.54 µM) | 1 µg/mL (≈ 2.54 µM) | 2 µg/mL (≈ 5.08 µM) | 1 µg/mL (≈ 2.54 µM) | 1 µg/mL (≈ 2.54 µM) | 30 mg/kg | 2 µg/mL (≈ 5.08 µM) | – | –
13 | O=C1O[C@@H](C/N=C(/S)N2CCCC2)CN1c1cc(F)c2c(c1)OC[C@@H]1CCCN21 | 32 µg/mL (≈ 76.1 µM) | 32 µg/mL (≈ 76.1 µM) | 32 µg/mL (≈ 76.1 µM) | 32 µg/mL (≈ 76.1 µM) | 32 µg/mL (≈ 76.1 µM) | – | 32 µg/mL (≈ 76.1 µM) | – | –
14 | O=C1O[C@@H](C/N=C(/S)N2CCSCC2)CN1c1cc(F)c2c(c1)OC[C@@H]1CCCN21 | 16 µg/mL (≈ 35.4 µM) | 16 µg/mL (≈ 35.4 µM) | 16 µg/mL (≈ 35.4 µM) | 16 µg/mL (≈ 35.4 µM) | 16 µg/mL (≈ 35.4 µM) | – | 16 µg/mL (≈ 35.4 µM) | – | –
15 | O=C(CCl)NC[C@H]1CN(c2ccc3c(c2)OC[C@@H]2CCCN32)C(=O)O1 | 8 µg/mL (≈ 21.9 µM) | 2 µg/mL (≈ 5.47 µM) | – | 4 µg/mL (≈ 10.9 µM) | – | – | 4 µg/mL (≈ 10.9 µM) | 4 µg/mL (≈ 10.9 µM) | –
16 | O=C1O[C@@H](C/N=C(/S)N2CCOCC2)CN1c1cc(F)c2c(c1)OC[C@@H]1CCCN21 | 16 µg/mL (≈ 36.7 µM) | 16 µg/mL (≈ 36.7 µM) | 16 µg/mL (≈ 36.7 µM) | 16 µg/mL (≈ 36.7 µM) | 16 µg/mL (≈ 36.7 µM) | – | 16 µg/mL (≈ 36.7 µM) | – | –
17 | O=CNC[C@H]1CN(c2ccc3c(c2)OC[C@@H]2CCCN32)C(=O)O1 | 16 µg/mL (≈ 50.4 µM) | 4 µg/mL (≈ 12.6 µM) | – | 16 µg/mL (≈ 50.4 µM) | 16 µg/mL (≈ 50.4 µM) | – | 8 µg/mL (≈ 25.2 µM) | – | –
18 | C/N=C(\S)NC[C@H]1CN(c2cc(F)c3c(c2)OC[C@@H]2CCCN32)C(=O)O1 | 4 µg/mL (≈ 10.5 µM) | 2 µg/mL (≈ 5.26 µM) | 4 µg/mL (≈ 10.5 µM) | 2 µg/mL (≈ 5.26 µM) | 4 µg/mL (≈ 10.5 µM) | – | 4 µg/mL (≈ 10.5 µM) | – | –
19 | N=C(S)NC[C@H]1CN(c2cc(F)c3c(c2)OC[C@@H]2CCCN32)C(=O)O1 | 1 µg/mL (≈ 2.73 µM) | 0.5 µg/mL (≈ 1.36 µM) | 0.5 µg/mL (≈ 1.36 µM) | 1 µg/mL (≈ 2.73 µM) | 1 µg/mL (≈ 2.73 µM) | – | 0.5 µg/mL (≈ 1.36 µM) | – | –
